Rows were chosen to be rich in hits. Some 4% of all compounds tested hit in one or more screens of this group.
Statin myotox sup: suppressors of statin myotoxicity in C2C12 myotubes, primary screen, cell-based, single point, plate reader | rescue of ATP level, % at 7.49 µM | AID 602340, 2012 | 0.78% of 330,000 active | C2C12 myotubes + simvastatin, ATP luminescence, 48 h; scaled: DMSO 0, geranylgeraniol control 100;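 active means mean ATP rescue above about 67%, or every replicate alone reaching that limit, limit read from the data, passing the limit was not always enough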;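 further: myotubes were challenged with 10 µM simvastatin during compound exposure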
SIRT5 block: SIRT5 desuccinylase inhibitors, primary screen, biochemical, fluorescence imaging, single point, set 5 | AID 652115, 2013 | 1.1% of 330,000 active | inhibition, % at 15 µM | Purified SirT5, succinyl-peptide AMC, trypsin-coupled fluorescence; in the data active means inhibition above about 15%
Target sequence (Q9NXA8 whole entry, looked up): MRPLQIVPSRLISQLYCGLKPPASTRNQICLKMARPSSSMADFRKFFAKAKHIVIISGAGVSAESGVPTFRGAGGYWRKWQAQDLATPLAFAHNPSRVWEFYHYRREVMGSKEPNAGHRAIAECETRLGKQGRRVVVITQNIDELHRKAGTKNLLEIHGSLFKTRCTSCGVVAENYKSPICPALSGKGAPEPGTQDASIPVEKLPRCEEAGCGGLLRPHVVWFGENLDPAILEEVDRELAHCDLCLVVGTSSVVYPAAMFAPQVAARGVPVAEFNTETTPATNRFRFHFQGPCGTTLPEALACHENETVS
FN deposition inh: inhibitors of fibronectin matrix deposition, primary screen, AH1F cells, Alexa488-fibronectin fluorescence, plate reader; AH1F fibroblasts, overnight; inhibition, % at 12.6 µM; 0.086% of 350,000 active; AID 743247, 2014;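 active means mean inhibition across replicates of 30% or more, regardless of how many single replicates reach that level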
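Assay system: AH1F fibroblasts / Quantity: 10000 cells per well / Medium: DMEM plus 2% serum, read in PBS / Reagent: labelled fibronectin 24 nM / Dosing: single dose, pinned / Times: 1 h cell attachment, overnight exposure to compound and label / Signal: fluorescence, ex 485 nm, em 525 nm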
Ecoli rRNA inh: reduced GFP signal of wild-type E. coli, primary screen, bacterial rRNA inhibitor project, GFP/RFP fluorescence, OD600, single point; E. coli WT GFP vs humanized-ribosome RFP mutants, 24 h; stronger effect = lower value; DMSO median 0, no signal -100; 1.6% of 350,000 active; GFP signal change (wild-type ribosome), % (concentration not given with the values); AID 720706, 2013;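 active means significant combined selectivity score with lowered wild-type GFP, culture density cut under 30%, mutant RFP and density less affected; inactive means any of these conditions unmet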
FGF22 binding: binders of human FGF22 protein, primary screen, FGF22 synaptogenesis inhibitor project, biophysical, thermal shift, single point. Fibroblast growth factor 22 (Homo sapiens), Q9HCT0. recombinant FGF22 thermal shift, SYPRO orange fluorescence; percent of sucrose octasulfate shift, DMSO zero. activity (Tm shift, normalised), % at 9.99 µM. 1.5% of 340,000 active. AID 651658, 2012;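 active means mean Tm shift, scaled 0 neutral to 100 positive control, at about 1.3% or above, every replicate too, limit read from the data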
Target sequence (Q9HCT0 whole entry, looked up): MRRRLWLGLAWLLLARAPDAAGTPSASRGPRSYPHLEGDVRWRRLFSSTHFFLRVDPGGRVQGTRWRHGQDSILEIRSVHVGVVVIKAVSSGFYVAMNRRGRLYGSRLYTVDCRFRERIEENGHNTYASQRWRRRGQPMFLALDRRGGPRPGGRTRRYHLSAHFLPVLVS
E-sel inducer: E-selectin induction in HUVECs, primary screen, imaging, HUVEC, immunofluorescence imaging, single point | P16581 | normalized: neutral wells 0, TNF-alpha wells 100 | activation, % at 7.58 µM | 0.37% of 260,000 active | AID 686992, 2013;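 active means mean E-selectin-positive cell signal at least 10% of the positive control, reached in at least 60% of replicates, without over 20% cell loss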
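Read-out basis: % PE-positive cells; Test system: HUVEC primary endothelial cells; Technique: immunofluorescence imaging; Dosing: single-point compound dose.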
Hits are given with their value; - = inactive; . = no result given.

SMILES	Statin myotox sup	SIRT5 block	FN deposition inh	Ecoli rRNA inh	FGF22 binding	E-sel inducer
COC(=O)c1cc(S(=O)(=O)NCc2ccc(Br)cc2)c[nH]1	-	21.8	-	-	-	.
CCOP(=O)(OCC)c1nc(-c2cccc3ccccc23)oc1N1CCOCC1	.	.	-	.	.	.
CCOC(=O)c1c(NC(=O)CSc2nnc(C)s2)sc2c1CCC(C)C2 (centres undefined)	98	.	.	.	.	.
CC(=O)N(c1nc(/C=C\C(=O)O)cs1)c1ccccc1F	-	16.9	-	-	-	-
Cc1csc(NC(=O)c2ccc(S(C)(=O)=O)cc2)n1	.	19.3	.	-	-	.
O=C1CNC(=S)N1Cc1ccc(F)cc1	-	.	.	.	.	.
O=C1C(=C(c2ccccc2)N2CCOCC2)Cc2ccccc21	.	.	.	-21.7	-	.
O=S(=O)(NC1=NCCC1)c1ccc(F)cc1	106.8	.	-	.	.	.
O=C(NC1CCCCC1)c1cccc2c1C(=O)c1ccc(N3CCCC3)cc1S2(=O)=O	-	.	-	-	-	-
O=c1[nH]c(=S)[nH]c2c1C(c1ccc(Br)cc1)c1c([nH]c(=S)[nH]c1=O)O2	-	67	-	-	-	-
O=C(C[C@H]1C=C[C@@H](NS(=O)(=O)c2ccccc2)[C@@H](CO)O1)N1CCc2ccccc2C1	-	-	.	-	-	-
CCN(CC(=O)Nc1ccc(C)c(F)c1)CC(=O)NC(C)(C)C	.	-	-	-	43	-
Cc1ccc(NC(=O)C2CCCN(S(=O)(=O)c3cccnc3)C2)cc1C (centres undefined)	-	18	-	-	-	-
C[C@@H]1CN([C@@H](C)CO)C(=O)c2cccc(NC(=O)CCCCCC(=O)Nc3ccccc3N)c2O[C@H]1CN(C)Cc1ccc(-c2ccccc2)cc1	.	18.3	-	-	-	-
COC(=O)[C@H]1[C@H](CO)[C@H]2Cn3c(ccc(C4=CCCCC4)c3=O)[C@H]2N1C(=O)C1CC1	-	-	.	-	-	-
Cn1c(=O)n(Cc2ccc(Cl)cc2)c(=O)c2c1nc1n2CCN1Cc1ccco1	-	.	.	.	.	.
CCNC(=O)C[C@H]1CC[C@@H](NC(=O)C2CCC2)[C@H](CO)O1	-	-	-	-	-	-
Oc1nc(-c2ccc(Br)cc2)n2ccncc12	-	-	-	-	43.3	-
COCC(=O)Nc1ccc2c(c1)C(=O)N(C)[C@H]1CC[C@H](CC(=O)NCc3ccccc3Cl)O[C@H]1CO2	-	.	-	-	-	-
COc1ccc(OCC(=O)Nc2ccccc2C(=O)Nc2ccc(C(=O)O)cc2)cc1	.	-	-	-	-	.
Cc1ccc(S(=O)(=O)NCc2ccncc2)cc1	-	.	.	.	.	.
Cc1oc(-c2cccs2)nc1CN1CCN(CCC(C)C)C(CCO)C1 (centres undefined)	.	17	-	-	-	.
C[C@H]1CN([C@@H](C)CO)C(=O)Cc2cc(NC(=O)CCCCCC(=O)Nc3ccccc3N)ccc2O[C@H]1CN(C)Cc1ccc(Cl)c(Cl)c1	105.4	-	.	-	-	75.3
Cn1c(-c2sc3cc(C(F)(F)F)cnc3c2-c2cccnc2)n[nH]c1=S	139	.	.	.	.	.
C[C@@H]1CN([C@@H](C)CO)S(=O)(=O)c2ccc(-c3ccncc3)cc2O[C@H]1CN(C)C(=O)C1CCC1	-	.	.	-	.	-
SMILES	Statin myotox sup	SIRT5 block	FN deposition inh	Ecoli rRNA inh	FGF22 binding	E-sel inducer
Cc1noc(C)c1NC(=O)Nc1cccc2c1O[C@H](CN(C)Cc1ccc(-c3ccccc3)cc1)[C@@H](C)CN([C@H](C)CO)C2=O	78.4	-	.	-	-	-
COc1ccc(CCn2nnc3ccccc3c2=O)cc1OC	-	.	-	-	43.0	-
CN1C(=O)c2cc(NC(=O)Nc3ccccc3F)ccc2OC[C@H]2O[C@H](CC(=O)O)CC[C@@H]21	-	.	-	-	-	-
C[C@H](CO)N1C[C@H](C)[C@H](CN(C)Cc2cccnc2)Oc2ncc(C3=CCCCC3)cc2C1=O	-	-	-	-	-	-
C/C=C/c1cnc2c(c1)C(=O)N([C@@H](C)CO)C[C@H](C)[C@H](CN(C)S(=O)(=O)c1ccc(OC)cc1)O2	-	-	.	-	-	.
CCC(=O)c1ccc(OCCn2cnc3ccccc32)cc1	.	-	-	-33.8	-	-
Cc1ccc(SCCNC(=S)Nc2ccc(C)c(C)c2)cc1	-	.	-	.	.	.
O=C(C[C@@H]1C[C@@H]2c3cc(NC(=O)NC4CCCCC4)ccc3O[C@@H]2[C@H](CO)O1)NCCc1ccccc1	.	26	.	-	.	-
C[C@H](CO)N1C[C@H](C)[C@H](CN(C)C(=O)Cc2ccccc2)Oc2ncc(-c3ccccc3)cc2C1=O	-	-	.	-	-	-
O=C(c1cccnc1)N1CC[C@H]2[C@H](CO)Nc3ccc(-c4ccccc4)cc3[C@H]21	-	-	-	-	-	-
C[C@H](CO)N1C[C@H](C)[C@@H](CN(C)C(=O)Nc2ccc3c(c2)OCO3)Oc2c(NS(=O)(=O)c3cn(C)cn3)cccc2C1=O	-	-	-	-	-	-
Cc1[nH]c2ccccc2c1/C=N\NC(=O)c1ccccc1Cl	-	.	-	-	43.2	-
CCOC(=O)C1=C(C)Nc2ccccc2N=C1NC(=O)c1cc(C)on1	-	-	-	-	-	.
COc1cccc(C(=O)Nc2ccc3c(c2)C(=O)N(C)C[C@H](OC)[C@@H](C)CN(CCc2ccccc2)[C@H](C)CO3)c1	-	20.3	-	-	-	-
CC(=O)c1c(C)[nH]c(C(=O)CSc2nnc(CN3CCCCCC3=O)n2-c2ccccn2)c1C	-	.	-	.	.	.
O=C(Nc1ccc(Cl)cc1)N[C@H]1CC[C@@H](CCNS(=O)(=O)c2ccccc2F)O[C@H]1CO	-	-	-	-	-	-
NNC(=O)c1[nH]c2ccc(Br)cc2c1-c1ccccc1	.	.	-	-25.7	-	-
COc1ccc(NC(=O)CSc2ccc(-c3ccccn3)nn2)cc1OC	-	-	-	-	43.2	.
COc1ccc(Cl)cc1S(=O)(=O)N1CCCC1=O	-	-	-	-	43	.
CCCN1C[C@@H](C)[C@H](OC)CN(C)C(=O)c2ccc(NC(=O)c3cnccn3)cc2OC[C@@H]1C	-	-	-	-	-	-
